Assay results: ChEMBL document CHEMBL1909618, “Non-steroidal dissociated glucocorticoid agonists: indoles as A-ring mimetics and function-regulating pharmacophores” (Bioorg Med Chem Lett, 2011)

How the values were obtained:
[1] = target: T1, Mineralocorticoid receptor (Homo sapiens, UniProt P08235); assay: Displacement of tetramethylrhodamine-labeled Dexamethasone from human recombinant mineralocorticoid receptor expressed in baculovirus infected insect cells by fluorescence polarization assay
T1 sequence (P08235 whole entry): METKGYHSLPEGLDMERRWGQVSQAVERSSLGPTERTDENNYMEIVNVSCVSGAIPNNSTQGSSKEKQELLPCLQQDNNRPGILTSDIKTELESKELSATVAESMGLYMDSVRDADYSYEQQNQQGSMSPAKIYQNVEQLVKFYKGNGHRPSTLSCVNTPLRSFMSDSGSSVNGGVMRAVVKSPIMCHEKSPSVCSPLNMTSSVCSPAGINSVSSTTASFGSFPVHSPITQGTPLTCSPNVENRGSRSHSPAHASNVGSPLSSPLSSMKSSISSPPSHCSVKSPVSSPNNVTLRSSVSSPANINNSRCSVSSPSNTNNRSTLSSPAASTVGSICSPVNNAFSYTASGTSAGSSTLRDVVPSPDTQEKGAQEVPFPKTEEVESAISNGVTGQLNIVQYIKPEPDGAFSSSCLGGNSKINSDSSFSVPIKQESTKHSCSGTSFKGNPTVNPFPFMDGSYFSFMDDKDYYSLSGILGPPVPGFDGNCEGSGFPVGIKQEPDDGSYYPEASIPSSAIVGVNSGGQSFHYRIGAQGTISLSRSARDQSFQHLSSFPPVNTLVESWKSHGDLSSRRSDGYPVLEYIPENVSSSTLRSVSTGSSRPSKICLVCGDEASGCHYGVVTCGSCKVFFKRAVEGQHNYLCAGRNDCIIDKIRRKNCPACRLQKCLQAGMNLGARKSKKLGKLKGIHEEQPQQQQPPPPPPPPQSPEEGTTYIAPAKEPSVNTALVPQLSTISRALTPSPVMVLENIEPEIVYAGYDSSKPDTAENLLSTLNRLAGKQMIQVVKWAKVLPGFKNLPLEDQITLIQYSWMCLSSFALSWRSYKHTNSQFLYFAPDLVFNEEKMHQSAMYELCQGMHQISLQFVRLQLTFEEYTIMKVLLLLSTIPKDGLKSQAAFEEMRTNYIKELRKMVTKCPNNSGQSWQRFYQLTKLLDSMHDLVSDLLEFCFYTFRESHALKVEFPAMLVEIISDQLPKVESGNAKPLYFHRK
In short: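 Fluorescence polarization competition assays with recombinant human receptors in lysates of baculovirus-infected insect cells. Reactions contained 1% DMSO and ran 1 h at room temperature.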

[2] = target: T2, Glucocorticoid receptor (Homo sapiens) (UniProt P04150); assay: Transactivation activity of glucocorticoid receptor in HFF assessed as induction of aromatase activity by measuring beta-estradiol activity after 18 to 24 hrs by ELISA relative to Dexamethasone
T2 sequence (whole entry): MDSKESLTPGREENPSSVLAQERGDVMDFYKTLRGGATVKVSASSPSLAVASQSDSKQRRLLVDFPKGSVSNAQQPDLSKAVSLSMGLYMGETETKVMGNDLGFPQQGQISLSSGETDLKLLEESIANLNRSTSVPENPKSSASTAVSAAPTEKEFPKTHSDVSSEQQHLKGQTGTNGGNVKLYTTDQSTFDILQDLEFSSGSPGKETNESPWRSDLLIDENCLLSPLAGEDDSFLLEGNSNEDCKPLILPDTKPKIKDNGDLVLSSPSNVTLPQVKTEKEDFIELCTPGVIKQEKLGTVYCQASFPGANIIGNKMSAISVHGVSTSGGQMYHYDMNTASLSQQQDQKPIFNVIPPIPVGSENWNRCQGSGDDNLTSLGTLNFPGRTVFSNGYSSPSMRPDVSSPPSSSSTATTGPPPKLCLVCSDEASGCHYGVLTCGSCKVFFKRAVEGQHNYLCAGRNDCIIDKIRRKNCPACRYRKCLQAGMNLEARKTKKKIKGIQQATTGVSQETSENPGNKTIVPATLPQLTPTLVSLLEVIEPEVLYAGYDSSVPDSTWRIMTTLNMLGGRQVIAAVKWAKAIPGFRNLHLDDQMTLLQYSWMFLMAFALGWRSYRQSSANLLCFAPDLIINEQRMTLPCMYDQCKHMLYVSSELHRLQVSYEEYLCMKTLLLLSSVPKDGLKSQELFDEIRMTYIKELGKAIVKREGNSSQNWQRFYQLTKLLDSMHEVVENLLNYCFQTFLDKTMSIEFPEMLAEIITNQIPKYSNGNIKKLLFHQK

[3] = target: T3, Glucocorticoid receptor (Homo sapiens, UniProt P04150); assay: Agonist activity at glucocorticoid receptor in HFF assessed as inhibition of IL1-induced IL-6 production after 18 to 24 hrs; type: functional
T3 sequence (P04150 whole entry): T2 sequence (whole entry)

[4] = target: T3, Glucocorticoid receptor; assay: Transactivation activity of glucocorticoid receptor in HFF assessed as induction of aromatase activity by measuring beta-estradiol activity after 18 to 24 hrs by ELISA; conditions: read-out: EC50
[5] = target: T3, Glucocorticoid receptor; assay: Displacement of tetramethylrhodamine-labeled Dexamethasone from human recombinant glucocorticoid receptor expressed in baculovirus infected insect cells by fluorescence polarization assay
[6] = test system: Mus musculus; assay: Antiinflammatory activity in mouse plasma assessed as inhibition of LPS-induced TNFalpha production at 10 mg/kg, po administered 1 hr before LPS challenge measured after 1 hr; type: functional
In short: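 Mice received compound orally in Cremophor RH 1 h before LPS challenge. Plasma TNF-α was measured 1 h after challenge. n = 8 per group; doses were 3 and 10 mg/kg.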

[7] = target: T2, Glucocorticoid receptor (Homo sapiens); assay: Agonist activity at glucocorticoid receptor in HFF assessed as inhibition of IL1-induced IL-6 production after 18 to 24 hrs relative to Dexamethasone; type: functional
In short: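 Human foreskin fibroblasts stimulated with IL-1 (1 ng/mL) in the presence of test compound, incubated at 37 °C for 18–24 h. IL-6 in the culture medium was quantified by electrochemiluminescence, DELFIA or ELISA. IC50 and % maximal efficacy were reported.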

IC50 [1]	Efficacy [2]	IC50 [3]	EC50 [4]	IC50 [5]	Efficacy [7]	Compound	inhibition in vivo at 10 mg/kg [6]
190 nM	98%	6 nM	18 nM	10 nM	87%	COc1ccc(F)cc1C(C)(C)C[C@@](O)(Cc1cc2ccccc2[nH]1)C(F)(F)F	35%
230 nM	74%	28 nM	120 nM	2 nM	88%	CC(C)(C[C@@](O)(Cc1cc2ccc(C#N)cc2[nH]1)C(F)(F)F)c1cc(S(C)(=O)=O)cc2c1OCC2	88%
